Results published in ChEMBL document CHEMBL2016487, “Pyrazolopyrimidines as dual Akt/p70S6K inhibitors” (Bioorg Med Chem Lett, 2012).
pIC50: −log10 of the molar value.

Assays:
[1] = target: T1, Ribosomal protein S6 kinase beta-1 (Homo sapiens, UniProt P23443); experiment: Inhibition of p70S6K after 3 hrs by luciferase based chemiluminescence assay
[2] = target: T2, RAC-alpha serine/threonine-protein kinase (Homo sapiens, UniProt P31749); experiment: Inhibition of AKT1 after 3 hrs by luciferase based chemiluminescence assay
T2 sequence (P31749 whole entry): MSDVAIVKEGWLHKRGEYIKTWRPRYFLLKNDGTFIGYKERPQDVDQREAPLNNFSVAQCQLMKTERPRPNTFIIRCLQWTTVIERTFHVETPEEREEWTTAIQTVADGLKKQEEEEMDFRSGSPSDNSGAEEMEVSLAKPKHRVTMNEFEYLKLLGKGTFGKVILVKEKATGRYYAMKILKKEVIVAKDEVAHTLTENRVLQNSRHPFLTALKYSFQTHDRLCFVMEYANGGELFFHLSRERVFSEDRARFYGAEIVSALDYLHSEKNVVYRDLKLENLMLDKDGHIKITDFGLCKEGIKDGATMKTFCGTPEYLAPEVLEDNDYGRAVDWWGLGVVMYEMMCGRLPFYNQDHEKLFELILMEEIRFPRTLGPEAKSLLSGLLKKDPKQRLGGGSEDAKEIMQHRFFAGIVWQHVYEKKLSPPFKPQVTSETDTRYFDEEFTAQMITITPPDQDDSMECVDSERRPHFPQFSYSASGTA

[3] = target: T2, RAC-alpha serine/threonine-protein kinase; experiment: Inhibition of AKT1-mediated GSK3beta phosphorylation in human PC3 cells after 3 hrs by chemiluminescence assay; format: cell-based, PC-3
Procedure, shortened: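 PC-3 cells seeded at 7.5 × 10³ cells/well, grown 24 h, then serum-starved 24 h. Compound treatment 3 h in triplicate (0.2% DMSO final), followed by 100 ng/ml IGF1 for 30 min. Fixed and processed as a cell ELISA using anti-phospho-GSK3β (S9) and anti-total-GSK3β antibodies, chemiluminescent read-out.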

[4] = target: T1, Ribosomal protein S6 kinase beta-1; experiment: Inhibition of p70S6K-mediated ribosomal protein S6 phosphorylation in human PC3 cells after 3 hrs by chemiluminescence assay; format: cell-based, PC-3
Procedure, shortened: (§1)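 A549 or PC-3 cells seeded at 7.5 × 10³ cells/well in DMEM with heat-inactivated 10% FBS, 1% penicillin–streptomycin, 1% non-essential amino acids, grown 48 h at 37 °C, 5% CO₂. Treated 3 h with compound at 1.2–300 nM, triplicate, 0.2% DMSO final. Fixed in 4% formaldehyde, blocked, probed with anti-phospho-S6 (Ser240/244) and anti-total-S6 overnight at 4 °C, chemiluminescent read-out.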

[5] = Drug metabolism in mouse liver microsomes at 15 uM after 30 mins; format: ADME, Microsome; settings: read-out: Drug metabolism
Procedure, shortened: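 Mouse liver microsomes at 0.5 mg/mL, incubated 30 min with compound at 15 µM; value reported as % conversion.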

[6] = target: T1, Ribosomal protein S6 kinase beta-1; experiment: Inhibition of p70S6K-mediated ribosomal protein S6 phosphorylation in human A549 cells after 3 hrs by chemiluminescence assay; format: cell-based; procedure, shortened: as §1
[7] = Cmax in rat at 2.5 mg/kg, iv; format: ADME, organism-based; set-up: dose 2.5 mg/kg, route intravenous; settings: in vivo
[8] = Half life in rat at 2.5 mg/kg, iv; format: ADME, organism-based; set-up: dose 2.5 mg/kg, route intravenous; settings: in vivo
[9] = system: Rattus norvegicus; experiment: Dose normalized AUC in rat at 2.5 mg/kg, po; format: ADME, organism-based; set-up: dose 2.5 mg/kg, route oral; settings: in vivo
[10] = Plasma concentration in mouse at 100 mg/kg after 4 hrs; format: ADME, organism-based; set-up: dose 100 mg/kg
Procedure, shortened: (§2)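 Mouse plasma levels measured 1 and 4 h after a 100 mg/kg dose.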

[11] = Half life in rat at 2.5 mg/kg, po; format: ADME, organism-based; set-up: dose 2.5 mg/kg, route oral; settings: in vivo
[12] = Volume of distribution in rat at 2.5 mg/kg; format: ADME, organism-based; set-up: dose 2.5 mg/kg; settings: in vivo
[13] = Oral bioavailability in rat at 2.5 mg/kg; format: ADME, organism-based; settings: in vivo
[14] = Plasma concentration in mouse at 100 mg/kg after 1 hr; format: ADME, organism-based; set-up: dose 100 mg/kg; procedure, shortened: as §2
[15] = system: Rattus norvegicus; experiment: Dose normalized AUC in rat at 2.5 mg/kg, iv; format: ADME, organism-based; set-up: dose 2.5 mg/kg, route intravenous; settings: in vivo
[16] = Clearance in rat at 2.5 mg/kg; format: ADME, organism-based; set-up: dose 2.5 mg/kg; settings: in vivo
[17] = Cmax in rat at 2.5 mg/kg, po; format: ADME, organism-based; set-up: dose 2.5 mg/kg, route oral; settings: in vivo
[18] = Cmax in rat at 5 mg/kg, iv; format: ADME, organism-based; set-up: dose 5 mg/kg, route intravenous; settings: in vivo
[19] = Half life in rat at 5 mg/kg, iv; format: ADME, organism-based; set-up: dose 5 mg/kg, route intravenous; settings: in vivo
[20] = Volume of distribution in rat at 5 mg/kg; format: ADME, organism-based; set-up: dose 5 mg/kg; settings: in vivo
[21] = Oral bioavailability in rat at 5 mg/kg; format: ADME, organism-based; settings: in vivo
[22] = Half life in rat at 5 mg/kg, po; format: ADME, organism-based; set-up: dose 5 mg/kg, route oral; settings: in vivo
[23] = system: Rattus norvegicus; experiment: Dose normalized AUC in rat at 5 mg/kg, iv; format: ADME, organism-based; set-up: dose 5 mg/kg, route intravenous; settings: in vivo
[24] = Clearance in rat at 5 mg/kg; format: ADME, organism-based; set-up: dose 5 mg/kg; settings: in vivo
[25] = Cmax in rat at 5 mg/kg, po; format: ADME, organism-based; set-up: dose 5 mg/kg, route oral; settings: in vivo
[26] = system: Rattus norvegicus; experiment: Dose normalized AUC in rat at 5 mg/kg, po; format: ADME, organism-based; set-up: dose 5 mg/kg, route oral; settings: in vivo
[27] = Plasma concentration in mouse at 30 mg/kg after 4 hrs; format: ADME, organism-based; set-up: dose 30 mg/kg

T1 sequence (P23443 whole entry): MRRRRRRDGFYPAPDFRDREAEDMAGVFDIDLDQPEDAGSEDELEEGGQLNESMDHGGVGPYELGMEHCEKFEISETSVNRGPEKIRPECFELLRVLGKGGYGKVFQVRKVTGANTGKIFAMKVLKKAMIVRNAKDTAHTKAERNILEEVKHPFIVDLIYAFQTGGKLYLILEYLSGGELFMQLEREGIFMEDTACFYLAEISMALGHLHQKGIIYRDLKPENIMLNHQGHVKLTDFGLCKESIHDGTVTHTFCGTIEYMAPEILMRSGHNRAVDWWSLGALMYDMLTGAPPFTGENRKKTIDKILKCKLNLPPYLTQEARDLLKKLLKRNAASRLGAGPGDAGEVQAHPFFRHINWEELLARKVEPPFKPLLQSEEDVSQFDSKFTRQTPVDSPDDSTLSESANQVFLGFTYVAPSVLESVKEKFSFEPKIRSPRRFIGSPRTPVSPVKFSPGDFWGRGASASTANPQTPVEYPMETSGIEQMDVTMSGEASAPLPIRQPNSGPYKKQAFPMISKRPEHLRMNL

Row | Compound | pIC50 [1] | pIC50 [2] | pIC50 [3] | pIC50 [4] | pIC50 [6] | concentration at 1 h [14] [nM] | also measured
1 | CCOc1cc(NCCN2CCCC2)c(C)c(N2CCN(c3ncnc4[nH]nc(Br)c34)CC2)c1 | 8.70 | 7.25 | 5.04 | – | 6.71 | – | –
2 | COC(=O)c1cc(NCCN2CCCC2)c(C)c(N2CCN(c3ncnc4[nH]nc(Br)c34)CC2)c1 | 8.70 | 8.30 | 5.73 | 7.28 | 7.36 | – | –
3 | CCC(=O)c1cc(NCCN2CCCC2)c(C)c(N2CCN(c3ncnc4[nH]nc(Br)c34)CC2)c1 | 9.00 | 8.30 | 6.01 | 7.60 | 7.74 | 2000 | Cmax [18]: 1440 nM; half-life [19]: 3.1 h; concentration at 4 h [10]: 2000 nM; Vd [20]: 10.5 L/kg; bioavailability [21]: 28%; half-life [22]: 2.9 h; AUC/dose [23]: 0.56 µM·kg·h/mg; clearance [24]: 49 mL/min/kg; Cmax [25]: 140 nM; AUC/dose [26]: 0.15 µM·kg·h/mg
4 | Cc1c(NCCN2CCCC2)cc(Cl)cc1N1CCN(c2ncnc3[nH]nc(Br)c23)CC1 | 8.70 | 7.38 | 5.90 | 6.35 | 7.03 | – | metabolised at 0.5 h, 15 µM [5]: 19%
5 | Cc1noc(-c2cc(NCCN3CCCC3)c(C)c(N3CCN(c4ncnc5[nH]nc(Br)c45)CC3)c2)n1 | 9.00 | 8.22 | 6.18 | 7.33 | 7.89 | 300 | Cmax [7]: 370 nM; half-life [8]: 2.4 h; AUC/dose [9]: 0.05 µM·kg·h/mg; half-life [11]: 2.9 h; Vd [12]: 14.2 L/kg; bioavailability [13]: 10%; concentration at 4 h [27]: 100 nM; AUC/dose [15]: 0.45 µM·kg·h/mg; clearance [16]: 73 mL/min/kg; Cmax [17]: 10 nM

The next lines start with results.

Row | pIC50 [1] | pIC50 [2] | pIC50 [3] | pIC50 [4] | pIC50 [6] | concentration at 1 h [14] [nM] | Compound | also measured
6 | 8.52 | 6.36 | 5.45 | 6.08 | 7.10 | – | CCc1n[nH]c2ncnc(N3CCN(c4cc(Cl)cc(NCCN5CCCC5)c4C)CC3)c12 | metabolised at 0.5 h, 15 µM [5]: 18%
7 | 8.70 | 8.10 | 6.14 | 7.18 | 7.77 | 1200 | Cc1c(NCCN2CCCC2)cc(COCC(F)(F)F)cc1N1CCN(c2ncnc3[nH]nc(Br)c23)CC1 | Cmax [7]: 390 nM; half-life [8]: 2.1 h; AUC/dose [9]: 0.05 µM·kg·h/mg; concentration at 4 h [10]: 1200 nM; half-life [11]: 1.4 h; Vd [12]: 9.7 L/kg; bioavailability [13]: 11%; AUC/dose [15]: 0.43 µM·kg·h/mg; clearance [16]: 63.5 mL/min/kg; Cmax [17]: 20 nM
